Measurements taken from article PMC4011022 (Molecular cell, 2014).
Like-named read-outs stand apart in the source and are kept apart here.

How the values were obtained:
[1] = molecular target: T1, CK2α (casein kinase-2 catalytic subunit) (Homo sapiens, UniProt P68400); format: binding
Procedure, shortened: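 GST-tagged CK2α was expressed in E. coli and purified. Twenty μg, held on glutathione beads, was incubated overnight at 4 °C with [3H]IP6 (10–20 Ci/mmol) in 40 mM Tris pH 8.0, 150 mM NaCl, 1 mM MgCl2, 4% glycerol and 0.1% Triton. Unlabeled IP6 was added over a concentration series as competitor. Controls were buffer or GST alone. Data are mean ± SE of at least three independent experiments.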

[2] = molecular target: T1, CK2α (casein kinase-2 catalytic subunit); assay: competition of [3H]IP6 radioligand binding to purified recombinant GST-CK2α

T1 sequence (P68400 whole entry): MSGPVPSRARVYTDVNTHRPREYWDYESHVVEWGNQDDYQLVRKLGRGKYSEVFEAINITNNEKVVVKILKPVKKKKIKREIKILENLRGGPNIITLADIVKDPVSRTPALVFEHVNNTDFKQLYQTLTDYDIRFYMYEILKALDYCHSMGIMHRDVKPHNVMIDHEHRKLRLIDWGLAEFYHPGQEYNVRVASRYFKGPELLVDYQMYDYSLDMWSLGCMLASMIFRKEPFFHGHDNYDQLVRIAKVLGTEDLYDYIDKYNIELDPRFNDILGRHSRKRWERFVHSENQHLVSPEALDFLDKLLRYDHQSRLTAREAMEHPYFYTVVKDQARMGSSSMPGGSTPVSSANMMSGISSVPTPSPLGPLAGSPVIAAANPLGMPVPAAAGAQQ

Row | IC50 [1] [µM] | IC50 [2] [µM] | SMILES
1 | 14 |  | O=P(O)(O)O[C@H]1[C@H](OP(=O)(O)O)[C@@H](OP(=O)(O)O)[C@H](OP(=O)(O)O)[C@@H](OP(=O)(O)O)[C@H]1OP(=O)(O)O [IP6]
2 |  | ~0.4 | O=P(O)(O)O[C@H]1[C@@H](OP(=O)(O)O)[C@H](OP(=O)(O)O)[C@@H](OP(=O)(O)OP(=O)(O)O)[C@H](OP(=O)(O)O)[C@H]1OP(=O)(O)O [IP7]
